Data taken from PMC3048907 (Journal of medicinal chemistry, 2011).

Assays:
[1] = test system: KB-VIN (MDR line overexpressing P-glycoprotein); experiment: Antiproliferative activity assay; assay type: cell-based, human; settings: SRB assay, three days in culture; NA = not active, 20 μg/mL did not reach 50% inhibition
[2] = test system: human tumor cell lines; experiment: Antiproliferative activity across the human tumor cell line panel; assay type: cell-based
Summary of the method: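 Cells kept in RPMI-1640 with 25 mM HEPES, 0.25% bicarbonate, 10% FBS and 100 μg/mL kanamycin; trypsinized, seeded at 1500–7500 cells/well. Test compound added from DMSO stock diluted in medium (DMSO ≤0.5% v/v). After 3 days, cells fixed in cold 50% TCA, stained with 0.4% sulforhodamine B, A562 read. GI50 = 50% growth reduction vs untreated; mean of ≥3 determinations.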

[3] = test system: KB-VIN versus KB; settings: P-gp overexpressing MDR tumor cell line vs non-MDR; cited from earlier work
[4] = test system: tubulin; experiment: Tubulin assembly assay; assay type: biochemical; settings: 10 μM tubulin, 20 min at 30 °C, highest concentration evaluated 40 μM
[5] = test system: A549 cells (microtubules and spindles); experiment: Immunofluorescence staining of tubulin; assay type: cell-based, human; settings: for microtubules (α-tubulin immunofluorescence) / mitotic spindles (α-tubulin immunofluorescence): A549, 24 h, 0.1 nM 21, 100 nM colchicine, 1.5 nM pacritaxel, 500 nM doxorubicin; for concentration at which antimicrotubule activity was seen: within 24 hr
[6] = test system: KB-VIN cells; experiment: Verapamil reversal experiments; assay type: cell-based, human; settings: for effect of verapamil co-treatment on cytotoxic activity (MDR-selectivity): co-treatment with verapamil 1 μg/mL

Compound: CC1=C(O)C(C)(C)c2oc(-c3ccccc3)cc(=O)c2C1=O [Compound 1, desmosdumotin B]
- GI50 KB-VIN [1]: active
- activity against all non-MDR tumor cells [2]: non-active
- selectivity index [collateral sensitivity (CS), activity ratio of MDR line versus non-MDR line] [3]: greater than 20

Compound: CCC1=C(O)c2c(oc(-c3ccccc3)cc2=O)C(CC)(CC)C1=O [Compound 2]
- GI50 KB-VIN [1]: active
- Inhibition of tubulin assembly IC50 ± SD [4]: inactive
- IC50 ([4]; read-out: Inhibition of tubulin assembly IC50 ± SD): > 40 µM
- activity against all non-MDR tumor cells [2]: non-active

Compound: CCC1=C(O)c2c(oc(-c3ccc4ccccc4c3)cc2=O)C(CC)(CC)C1=O [Compound 11, 2-(Naphthalen-2′-yl)-6,8,8-triethyldesmosdumotin B]
- Inhibition of tubulin assembly IC50 ± SD [4]: Not obtainable ^c

Compound: CCC1=C(O)c2c(oc(-c3csc4ccccc34)cc2=O)C(CC)(CC)C1=O [Compound 21, 2-(Benzo[b]thiophen-3′-yl)-6,8,8-triethyldesmosdumotin B]
- microtubules (α-tubulin immunofluorescence) [5]: undetectable
- mitotic spindles (α-tubulin immunofluorescence) [5]: undetectable
- fold lower concentration than colchicine for antimicrotubule activity ([5]; A549 cells, 24 hr): 1000 fold
- concentration at which antimicrotubule activity was seen ([5]; A549 cells): 0.1 nM

Compound: CCC1=C(O)c2c(oc(-c3csc4ccc(Br)cc34)cc2=O)C(CC)(CC)C1=O [Compound 24, 2-(5′-Bromobenzo[b]thiophen-3′-yl)-6,8,8-triethyldesmosdumotin B]
- effect of verapamil co-treatment on cytotoxic activity (MDR-selectivity) [6]: partially reversed

Compound: CCC1=C(O)c2c(oc(-c3cccc4ccsc34)cc2=O)C(CC)(CC)C1=O [Compound 27, 2-(Benzo[b]thiophen-7′-yl)-6,8,8-triethyldesmosdumotin B]
- effect of verapamil co-treatment on cytotoxic activity (MDR-selectivity) [6]: partially reversed

Compound: COc1cc2c(c(OC)c1OC)-c1ccc(OC)c(=O)cc1[C@@H](NC(C)=O)CC2 [colchicine]
- microtubules (α-tubulin immunofluorescence) [5]: undetectable
- mitotic spindles (α-tubulin immunofluorescence) [5]: undetectable
- concentration at which antimicrotubule activity was seen ([5]; A549 cells): 100 nM

Compound: COc1cccc2c1C(=O)c1c(O)c3c(c(O)c1C2=O)C[C@@](O)(C(=O)CO)C[C@@H]3O[C@H]1C[C@H](N)[C@H](O)[C@H](C)O1 [doxorubicine]
- microtubules (α-tubulin immunofluorescence) [5]: detectable
- mitotic spindles (α-tubulin immunofluorescence) [5]: undetectable

Compound: CC(=O)O[C@H]1C(=O)[C@@]2(C)[C@H]([C@H](OC(=O)c3ccccc3)[C@]3(O)C[C@H](OC(=O)[C@H](O)[C@@H](NC(=O)c4ccccc4)c4ccccc4)C(C)=C1C3(C)C)[C@]1(OC(C)=O)CO[C@@H]1C[C@@H]2O [pacritaxel]
- microtubules (α-tubulin immunofluorescence) [5]: detectable
- mitotic spindles (α-tubulin immunofluorescence) [5]: clearly seen

Compound: COc1ccc(CCN(C)CCCC(C#N)(c2ccc(OC)c(OC)c2)C(C)C)cc1OC (stereo not shown) [verapamil]
- effect of verapamil alone on replication of KB-VIN cells ([6]; verapamil 1 μg/mL): no effect
